Measurements taken from article PMC2947195 (Biochemical Journal, 2010).
Changes are numbered by the printed parent chain.

Experiments:
Assay type in all cases: cell-based
[1] = biological target: T1, wt hRFC (Homo sapiens, UniProt P41440); assay: [3H]MTX transport kinetics
T1 sequence (P41440 1-591): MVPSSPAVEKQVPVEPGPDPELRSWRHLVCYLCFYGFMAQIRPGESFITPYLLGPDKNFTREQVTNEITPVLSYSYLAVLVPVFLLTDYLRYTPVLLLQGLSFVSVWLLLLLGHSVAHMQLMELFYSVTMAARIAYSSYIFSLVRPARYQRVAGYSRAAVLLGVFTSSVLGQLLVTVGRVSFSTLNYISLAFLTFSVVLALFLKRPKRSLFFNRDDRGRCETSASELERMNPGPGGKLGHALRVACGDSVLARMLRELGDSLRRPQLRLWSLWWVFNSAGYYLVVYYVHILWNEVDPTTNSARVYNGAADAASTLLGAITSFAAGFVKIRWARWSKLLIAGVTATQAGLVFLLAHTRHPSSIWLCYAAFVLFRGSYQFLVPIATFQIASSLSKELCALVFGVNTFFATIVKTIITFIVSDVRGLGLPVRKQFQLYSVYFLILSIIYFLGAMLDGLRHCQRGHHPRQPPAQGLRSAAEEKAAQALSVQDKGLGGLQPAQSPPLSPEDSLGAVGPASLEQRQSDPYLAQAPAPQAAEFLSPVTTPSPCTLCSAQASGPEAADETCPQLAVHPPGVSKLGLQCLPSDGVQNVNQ
How it was run: (§1)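 Human hRFC-null K500E (K562 subline) cells were electroporated (155 V, 1000 μF) with wt or Ser313-mutant hRFC. Stable clones were selected in soft agar with G418 (1 mg/ml). [3H]MTX uptake was measured over 180 s in HBSS at 37 °C in a shaking water bath and expressed as pmol/mg protein (Lowry). Kt and Vmax came from Lineweaver–Burk plots, with Vmax normalized to densitometric Western blot hRFC levels. Three experiments, means±S.E.M.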

[2] = biological target: T2, S313T hRFC (Homo sapiens, UniProt P41440, S313T); assay: [3H]MTX transport kinetics
T2 sequence (P41440 1-591 S313T): T1 sequence (P41440 1-591) with S313T
How it was run: as §1

[3] = biological target: T2, S313T hRFC; assay: [3H]MTX uptake in transiently transfected R5 HeLa cells; conditions: 0.5 μM [3H]MTX, 2 min, 37 °C, normalized to hRFC protein on Western blots
[4] = biological target: T3, cl-N6/C6 hRFC (Homo sapiens, UniProt P41440, C220S/C246S/C30S/C33S/C365S/C396S/C458S); assay: [3H]MTX uptake in R5 HeLa cells co-transfected with cysteine-less half-molecules; conditions: 0.5 μM [3H]MTX
T3 sequence (P41440 1-591 C30S/C33S/C220S): T1 sequence (P41440 1-591) with C30S, C33S, C220S
T3 sequence (P41440 227-537 C246S/C365S/C396S/C458S limits assumed): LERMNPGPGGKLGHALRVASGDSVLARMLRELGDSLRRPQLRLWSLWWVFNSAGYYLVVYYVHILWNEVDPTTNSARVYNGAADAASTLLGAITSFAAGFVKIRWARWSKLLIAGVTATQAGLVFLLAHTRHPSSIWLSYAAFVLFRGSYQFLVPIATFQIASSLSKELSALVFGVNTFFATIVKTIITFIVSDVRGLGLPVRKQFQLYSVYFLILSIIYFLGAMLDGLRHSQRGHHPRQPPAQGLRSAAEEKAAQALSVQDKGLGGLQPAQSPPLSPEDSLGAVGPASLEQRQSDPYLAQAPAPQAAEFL

[5] = K500E stable transfectant, mean±S.E.M., n=3
[6] = Vmax normalized to relative hRFC level on Western blots

CN(Cc1cnc2nc(N)nc(N)c2n1)c1ccc(C(=O)N[C@@H](CCC(=O)O)C(=O)O)cc1 [MTX, methotrexate]
Vmax (normalized)/Kt [1]: 2.44
Kt [1, 5]: 1.89 ± 0.43 µM
Normalized Vmax [1, 6]: 4.62±0.37
Vmax (normalized)/Kt [2]: 0.43
Kt [2, 5]: 2.11 ± 0.54 µM
Normalized Vmax [2, 6]: 0.91±0.16
[3H]MTX transport activity relative to wt hRFC [3]: ~ 8%
MTX uptake relative to residual level in R5 cells [4]: ~ 3 fold
decrease of MTX transport compared with wt-N6/C6 [4]: ~ 40%
